Source: ChEMBL document CHEMBL3259790, “In Vitro Membrane Permeation Studies and in Vivo Antinociception of Glycosylated Dmt(1)-DALDA Analogues” (ACS Med Chem Lett, 2014)
Where a SMILES comes first, the peptide text is derived from it. [ ]: non-standard residue; d: D form. The star is where a group is joined. X1 = OC[C@H]1O[C@@H](n2cc(C*)nn2)[C@H](O)[C@@H](O)[C@H]1O; Dmt = Cc1cc(O)cc(C)c1C[C@H](N)C(=O)O

Columns and labels:
[1] = Half life in human plasma; type: ADME, cell-free
[2] = Half life in rat brain homogenates; type: ADME, tissue-based; conditions: brain homogenate
[3] = target: Delta-type opioid receptor (Mus musculus, UniProt P32300); assay: Agonist activity at delta opioid receptor in mouse vas deferens
Procedure, shortened: (§1)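 Binding used rat brain membrane preparations, with MOR labelled by [3H]DAMGO and DOR by [3H]DSLET and read as displacement. Functional MOR activity was measured in isolated guinea pig ileum and DOR activity in isolated mouse vas deferens. Values are means of 3–4 experiments.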

[4] = system: Mus musculus; assay: Antinociceptive activity in C57Bl6 mouse assessed as maximum possible effect at 0.5 mg/kg, iv after 180 mins by hot plate test; type: functional
Procedure, shortened: (§2)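 C57Bl6 mice (23–25 g body weight) received a single intravenous dose of 0.5 mg/kg. Supraspinal antinociception was measured by hot plate and expressed as %MPE. Readings were followed over time up to 180 min after dosing to give the time course and the time of peak effect.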

[5] = system: Mus musculus; assay: Antinociceptive activity in C57Bl6 mouse assessed as time of peak effect of tail flick latency at 0.5 mg/kg, iv by tail-flick assay; type: functional
Procedure, shortened: (§3)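 C57Bl6 mice (23–25 g) were dosed intravenously at 0.5 mg/kg. Spinal antinociception was measured by tail-flick latency and expressed as %MPE. The response was tracked over time up to 180 min post-dose to find the time of peak effect.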

[6] = system: Mus musculus; assay: Antinociceptive activity in C57Bl6 mouse assessed as tail flick latency at 0.5 mg/kg, iv by tail-flick assay; type: functional, organism-based; design: dose 0.5 mg/kg; conditions: TDE = time-dependent effect; procedure, shortened: as §3
[7] = system: Mus musculus; assay: Antinociceptive activity in iv dosed C57Bl6 mouse after 5 to 180 mins by hot plate test; type: functional
Procedure, shortened: (§4)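 Intravenous dosing in C57Bl6 mice (23–25 g), with antinociception monitored up to 180 min by hot plate (supraspinal) or tail-flick (spinal) and expressed as %MPE. ED50 in mg/kg came from standard nonlinear regression of the log dose–response curve.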

[8] = system: Mus musculus; assay: Antinociceptive activity in iv dosed C57Bl6 mouse assessed as tail flick latency after 5 to 180 mins by tail-flick assay; type: functional; procedure, shortened: as §4
[9] = system: Mus musculus; assay: Antinociceptive activity in C57Bl6 mouse at 0.5 mg/kg, iv by hot plate test; type: functional, organism-based; design: dose 0.5 mg/kg; conditions: TDE = time-dependent effect; procedure, shortened: as §2
[10] = system: Mus musculus; assay: Antinociceptive activity in C57Bl6 mouse assessed as maximum possible effect of tail flick latency at 0.5 mg/kg, iv after 180 mins by tail-flick assay; type: functional; procedure, shortened: as §3
[11] = system: Mus musculus; assay: Antinociceptive activity in C57Bl6 mouse assessed as time of peak effect at 0.5 mg/kg, iv by hot plate test; type: functional; procedure, shortened: as §2
[12] = system: Plasma; assay: Drug degradation in human plasma up to 20 hrs; type: ADME, cell-free
[13] = target: Mu-type opioid receptor (Rattus norvegicus, UniProt P33535); assay: Displacement of [3H]DAMGO from mu opioid receptor in rat brain membranes; type: cell membranes, Membrane; procedure, shortened: as §1
[14] = target: Mu-type opioid receptor (Cavia porcellus, UniProt P97266); assay: Agonist activity at mu opioid receptor in guinea pig ileum; type: tissue-based; procedure, shortened: as §1
[15] = target: Delta-type opioid receptor (Rattus norvegicus, UniProt P33533); assay: Displacement of [3H]DSLET from delta opioid receptor in rat brain membranes; type: cell membranes, Membrane; procedure, shortened: as §1
Chain of Delta-type opioid receptor (Rattus norvegicus, UniProt P33533) (P33533 whole entry): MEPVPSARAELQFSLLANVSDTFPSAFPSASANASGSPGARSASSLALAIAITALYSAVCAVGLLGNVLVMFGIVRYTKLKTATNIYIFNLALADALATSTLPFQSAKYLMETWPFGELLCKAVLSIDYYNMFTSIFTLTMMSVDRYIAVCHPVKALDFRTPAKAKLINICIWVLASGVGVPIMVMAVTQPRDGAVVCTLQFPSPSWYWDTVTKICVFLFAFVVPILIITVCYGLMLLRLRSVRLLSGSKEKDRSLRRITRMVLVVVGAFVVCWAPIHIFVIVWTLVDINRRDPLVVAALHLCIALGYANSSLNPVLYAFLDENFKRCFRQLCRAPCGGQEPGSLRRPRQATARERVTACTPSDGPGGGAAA

Chain of Delta-type opioid receptor (Mus musculus, UniProt P32300) (P32300 whole entry): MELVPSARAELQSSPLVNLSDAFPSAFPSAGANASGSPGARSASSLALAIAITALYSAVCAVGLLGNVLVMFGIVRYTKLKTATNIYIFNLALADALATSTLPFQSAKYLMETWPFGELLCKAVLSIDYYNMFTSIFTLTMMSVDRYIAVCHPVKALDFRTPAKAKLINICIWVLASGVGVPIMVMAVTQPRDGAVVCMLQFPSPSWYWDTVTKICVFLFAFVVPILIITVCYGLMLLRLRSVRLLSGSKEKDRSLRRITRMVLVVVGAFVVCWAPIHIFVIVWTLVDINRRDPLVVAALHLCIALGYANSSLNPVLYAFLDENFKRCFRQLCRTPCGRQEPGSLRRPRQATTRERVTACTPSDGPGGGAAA
Chain of Mu-type opioid receptor (Cavia porcellus, UniProt P97266) (P97266 whole entry): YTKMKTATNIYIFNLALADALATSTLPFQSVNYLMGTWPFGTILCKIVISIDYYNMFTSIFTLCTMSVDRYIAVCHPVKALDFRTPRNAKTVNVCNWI
Chain of Mu-type opioid receptor (Rattus norvegicus, UniProt P33535) (P33535 whole entry): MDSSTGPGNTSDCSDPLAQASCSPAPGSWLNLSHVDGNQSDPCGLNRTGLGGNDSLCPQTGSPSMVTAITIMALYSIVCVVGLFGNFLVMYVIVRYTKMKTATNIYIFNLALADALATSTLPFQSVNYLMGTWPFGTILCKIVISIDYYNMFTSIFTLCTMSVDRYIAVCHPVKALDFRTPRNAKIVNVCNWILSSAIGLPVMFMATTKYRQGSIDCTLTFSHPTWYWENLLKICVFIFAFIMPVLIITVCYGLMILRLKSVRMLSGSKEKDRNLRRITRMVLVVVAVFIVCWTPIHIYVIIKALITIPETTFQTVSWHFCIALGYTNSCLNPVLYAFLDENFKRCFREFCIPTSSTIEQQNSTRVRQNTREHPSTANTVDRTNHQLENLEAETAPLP

Cc1cc(O)cc(C)c1C[C@H](N)C(=O)N1CCC[C@H]1C(=O)N[C@@H](Cc1ccccc1)C(=O)N[C@@H](Cc1ccccc1)C(N)=O
half-life [1]: 53 min | half-life [2]: 39.5 min

Cc1cc(O)cc(C)c1C[C@H](N)C(=O)N[C@H](CCCNC(=N)N)C(=O)N[C@@H](Cc1ccccc1)C(=O)N[C@@H](Cc1cn([C@@H]2O[C@H](CO)[C@H](O)[C@H](O)[C@H]2O)nn1)C(N)=O
IC50 [3]: 1.98 nM | MPE [4]: 40% | Time [5]: 60 min | Activity [6]: tde | Activity [7]: Dose-dependent effect | ED50 [7]: 0.4 mg/kg | Activity [8]: Dose-dependent effect | ED50 [8]: 0.27 mg/kg | Activity [9]: tde | MPE [10]: 40% | Time [11]: 60 min | Stability [12]: Stable | Ki [13]: 0.222 nM | IC50 [14]: 0.66 nM | Ki [15]: 15.6 nM

NCCCC[C@H](NC(=O)[C@H](Cc1ccccc1)NC(=O)[C@@H](CCCN=C(N)N)NC(=O)[C@@H](N)Cc1ccc(O)cc1)C(N)=O
IC50 [14]: 254 nM

Cc1cc(O)cc(C)c1C[C@H](N)C(=O)N[C@H](CCCNC(=N)N)C(=O)N[C@@H](Cc1ccccc1)C(=O)N[C@@H](CCCCN)C(N)=O
MPE [4]: 40% | Time [5]: 60 min | Activity [6]: tde | Activity [7]: Dose-dependent effect | ED50 [7]: 0.25 mg/kg | Activity [8]: Dose-dependent effect | ED50 [8]: 0.17 mg/kg | Activity [9]: tde | MPE [10]: 40%

Cc1cc(O)cc(C)c1C[C@H](N)C(=O)N[C@H](CCCNC(=N)N)C(=O)N[C@@H](Cc1ccccc1)C(=O)N[C@@H](Cc1cn([C@@H]2O[C@H](CO)[C@@H](O)[C@H](O)[C@H]2O)nn1)C(N)=O
IC50 [3]: 2.75 nM | MPE [4]: 40% | Time [5]: 60 min | Activity [6]: tde | Activity [7]: Dose-dependent effect | ED50 [7]: 0.31 mg/kg | Activity [8]: Dose-dependent effect | ED50 [8]: 0.34 mg/kg | Activity [9]: tde | MPE [10]: 40% | Stability [12]: Stable | Ki [13]: 0.203 nM | IC50 [14]: 1.46 nM | Ki [15]: 11.9 nM

Cc1cc(O)cc(C)c1C[C@H](N)C(=O)N[C@H](CCCNC(=N)N)C(=O)N[C@@H](Cc1ccccc1)C(=O)N[C@@H](COCc1cn([C@@H]2O[C@H](CO)[C@H](O)[C@H](O)[C@H]2O)nn1)C(N)=O (H-[Dmt][dR]FS(X1)-NH2)
IC50 [3]: 4.9 nM | Ki [13]: 0.112 nM | IC50 [14]: 0.35 nM | Ki [15]: 6.36 nM

N=C(N)NCCC[C@@H](NC(=O)[C@@H](N)Cc1ccc(OCc2cn([C@@H]3O[C@H](CO)[C@H](O)[C@H](O)[C@H]3O)nn2)cc1)C(=O)N[C@@H](Cc1ccccc1)C(=O)N[C@@H](CCCCN)C(N)=O
IC50 [3]: 1990 nM | Ki [13]: 38.4 nM | IC50 [14]: 1180 nM | Ki [15]: > 5000 nM

Cc1cc(O)cc(C)c1C[C@H](N)C(=O)N[C@H](CCCNC(=N)N)C(=O)N[C@@H](Cc1ccccc1)C(=O)N[C@@H](Cc1ccc(OCc2cn([C@@H]3O[C@H](CO)[C@H](O)[C@H](O)[C@H]3O)nn2)cc1)C(N)=O (H-[Dmt][dR]FY(X1)-NH2)
IC50 [3]: 6 nM | Ki [13]: 0.286 nM | IC50 [14]: 2.3 nM | Ki [15]: 22.2 nM
